Screening data as filed in PubChem BioAssay.
Many of the other results were omitted from the sample, so hits are more common in it than they were.
KDM4C inh = inhibitors of human demethylase GASC-1 KDM4C; Q9H3R0; AID 720574; GST-KDM4C 2-372, H3K9me3 peptide, LANCE TR-FRET; hit rate 0.15% among 96,000; inhibition, % at 12.5 µM;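 active means mean replicate inhibition above about 25%, with at least 55% of replicates also reaching it, limit read from the data, passing the limit was not always enough; inconclusive means only one of those two conditions met; inactive means neither condition met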
Target sequence (Q9H3R0 2-372 limits assumed): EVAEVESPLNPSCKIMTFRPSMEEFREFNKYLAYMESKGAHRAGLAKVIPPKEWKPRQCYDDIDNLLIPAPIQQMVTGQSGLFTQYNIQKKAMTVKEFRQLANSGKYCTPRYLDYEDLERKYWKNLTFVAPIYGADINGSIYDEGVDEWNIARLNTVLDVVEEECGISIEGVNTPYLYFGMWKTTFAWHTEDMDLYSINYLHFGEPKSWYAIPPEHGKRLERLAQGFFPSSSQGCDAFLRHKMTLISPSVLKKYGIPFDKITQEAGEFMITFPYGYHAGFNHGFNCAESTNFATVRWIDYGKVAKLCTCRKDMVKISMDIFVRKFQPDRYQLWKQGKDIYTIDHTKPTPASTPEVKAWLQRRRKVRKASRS
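Assay system: GST-GASC-1 enzyme fragment 2-372 | Amount: 10 nM enzyme | Medium: HEPES buffer, pH 7.5, plus ascorbate | Reagent: H3K9me3 peptide substrate, Fe(II), 2-oxoglutarate | Doses: Single-point compound screen | Incubation: 30 min demethylation and 1 h detection at room temperature | Measured by: LANCE TR-FRET, excitation 340 nm, emissions 618 and 671 nm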
T cruzi growth-1 = inhibitors of T. cruzi proliferation; inhibition, % at 8.34 µM; T. cruzi beta-gal in NIH3T3, GalScreen luminescence, 90 h; AID 624255; hit rate 5.9% among 77,000;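 active means mean inhibition above about 93%, with at least 55% of replicates each passing it, limit read from the data, passing the limit was not always enough; inconclusive means only one of those two conditions holds; inactive means neither condition holds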
IDH1 R132H inh = blocks human IDH1 R132H reductase activity; diaphorase/resazurin fluorescence, 60 min; inhibition, % at 10 µM; hit rate 0.18% among 70,000; AID 624101; in the data active means inhibition above about 34%; inconclusive means no clear call, values can overlap the other calls; inactive means below about 11%
T cruzi growth-2 = inhibitors of T. cruzi proliferation. shares compounds with T cruzi growth-1. T. cruzi beta-gal in NIH3T3, GalScreen luminescence, 90 h. inhibition, % at 8.35 µM. hit rate 72% among 5,600. AID 651739;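 active means mean replicate inhibition above about 95% and at least 55% of replicates individually reaching it, limit read from the data; inconclusive means only one of the two criteria is met; inactive means neither criterion is met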
T cruzi growth-3 = inhibitors of T. cruzi proliferation. shares compounds with T cruzi growth-1. T. cruzi beta-gal in NIH3T3, GalScreen luminescence, 90 h. inhibition, % at 2.09 µM. hit rate 21% among 5,600;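 active means mean inhibition above about 95%, with at least 55% of replicates also reaching it, limit read from the data; inconclusive means meets just one of the two conditions; inactive means meets neither condition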
3T3 cytotox = NIH/3T3 (mouse) viability loss | shares compounds with T cruzi growth-1 | NIH/3T3 viability, CellTiter-Glo ATP luminescence, 90 h | cytotoxicity (signal decrease), % at 8.35 µM | hit rate 14% among 5,600 | AID 651742;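 active means mean signal decrease across replicates above about 35% based on untreated-well scatter, with enough replicates individually passing, limit read from the data; inconclusive means no rule stated though some were filed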
NIH3T3 tox 2 = NIH/3T3 (mouse) viability loss; shares compounds with T cruzi growth-1; NIH/3T3 viability, CellTiter-Glo ATP luminescence, 90 h; inhibition, % at 24.9 µM; hit rate 56% among 5,600; AID 651744;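 active means mean loss of cell viability signal at or above a set limit, and enough replicates individually reaching it; inconclusive means meets only the mean limit or only the replicate share; inactive means meets neither condition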
Large screens that a line does not name were inactive (follow-up assays come after a bar, where shown).

Cc1noc(C)c1NC(=O)N(C)C[C@H]1OCCCC[C@@H](C)Oc2ccc(NC(=O)Nc3ccc(F)cc3)cc2C(=O)N([C@H](C)CO)C[C@@H]1C	none (no result: IDH1 R132H inh)
C[C@@H]1CN([C@H](C)CO)C(=O)CCCn2nncc2CO[C@@H]1CN(C)S(C)(=O)=O	none (no result: KDM4C inh, IDH1 R132H inh)
C[C@H](CO)N1C[C@H](C)[C@@H](CN(C)Cc2ccc(Oc3ccccc3)cc2)Oc2c(NC(=O)Nc3ccc(C(F)(F)F)cc3)cccc2C1=O	T cruzi growth-1 129 | T cruzi growth-2 101 | T cruzi growth-3 inactive | 3T3 cytotox inactive | NIH3T3 tox 2 104
CCCC#Cc1ccc([C@@H]2[C@H](C#N)N(C(=O)CN3CCOCC3)[C@H]2CO)cc1	T cruzi growth-1 99 (no result: IDH1 R132H inh) | T cruzi growth-2 inactive | T cruzi growth-3 inactive | 3T3 cytotox inactive | NIH3T3 tox 2 inactive
CO[C@@H]1CC[C@H]2CCN(C)C(=O)CCCN(C)C(=O)c3cc(C#N)ccc3OC[C@H]1O2	none (no result: IDH1 R132H inh)
CCC(=O)N1[C@H](CNC(=O)COC)[C@@H](c2ccc(-c3ccccc3)cc2)[C@@H]1CO	none (no result: IDH1 R132H inh)
C[C@@H]1CN([C@@H](C)CO)C(=O)c2cc(NC(=O)NC3CCCCC3)ccc2O[C@@H](C)CCCCO[C@@H]1CN(C)Cc1ccccc1	none (no result: IDH1 R132H inh)
CN1C(=O)c2cc(NC(=O)C3CCCCC3)ccc2OC[C@H]2O[C@H](CC(=O)NCc3ccccc3F)CC[C@@H]21	none (no result: IDH1 R132H inh)
O=C(Nc1ccccc1)N1CCCCN2[C@@H](CO)[C@@H](c3ccc(-c4ccncc4)cc3)[C@@H]2C1	T cruzi growth-1 inconclusive (no result: IDH1 R132H inh) | T cruzi growth-2 inactive | T cruzi growth-3 inactive | 3T3 cytotox inactive | NIH3T3 tox 2 inactive
O=C(N[C@@H]1CC[C@H](CCNC(=O)C2CCC2)O[C@H]1CO)c1ccncc1	none (no result: T cruzi growth-1)
CCCN(C)C[C@@H]1Oc2cc(C#Cc3ccccc3)ccc2S(=O)(=O)N([C@@H](C)CO)C[C@H]1C	none
Cc1ccc(-c2ccc([C@@H]3[C@H](CO)N4CCCCN(C(=O)Nc5ccccc5)C[C@@H]34)cc2)cc1	T cruzi growth-1 inconclusive (no result: IDH1 R132H inh) | T cruzi growth-2 105 | T cruzi growth-3 106 | 3T3 cytotox 120 | NIH3T3 tox 2 105
O=C(C[C@@H]1CC[C@@H]2[C@H](COC[C@@H](O)CN2S(=O)(=O)c2cccc(F)c2)O1)Nc1ccc(-c2ccccc2)cc1	none (no result: IDH1 R132H inh)
CCCNC(=O)N1[C@H](C#N)[C@H](c2ccc(-c3ccccc3F)cc2)[C@@H]1CO	none (no result: KDM4C inh, IDH1 R132H inh)
C[C@@H]1CN([C@H](C)CO)S(=O)(=O)c2ccc(C3=CCCC3)cc2O[C@@H]1CN(C)Cc1ccccc1F	T cruzi growth-1 103 | T cruzi growth-2 99 | T cruzi growth-3 105 | 3T3 cytotox inactive | NIH3T3 tox 2 107
C[C@H](CO)N1C[C@H](C)[C@H](CN(C)C(=O)NC2CCCC2)Oc2cc(-c3cncnc3)ccc2S1(=O)=O	none
Cc1cccc(S(=O)(=O)N2C[C@H](O)COC[C@@H]3O[C@H](CC(=O)Nc4ccc(-c5ccccc5)cc4)CC[C@H]32)c1	T cruzi growth-1 111.7 (no result: IDH1 R132H inh) | T cruzi growth-2 101.8 | T cruzi growth-3 106.6 | 3T3 cytotox inactive | NIH3T3 tox 2 inactive
COc1ccc(S(=O)(=O)Nc2ccc3c(c2)CC(=O)N([C@@H](C)CO)C[C@@H](C)[C@@H](CN(C)S(=O)(=O)c2cn(C)cn2)O3)cc1	none
O=C(Nc1cc(F)ccc1F)N1CCCCN2[C@H](CO)[C@@H](c3ccc(-c4ccncc4)cc3)[C@@H]2C1	none (no result: IDH1 R132H inh)
OC[C@H]1Nc2ccc(C#Cc3ccc(F)cc3)cc2[C@H]2[C@@H]1CCN2Cc1nccs1	T cruzi growth-1 103 (no result: IDH1 R132H inh) | T cruzi growth-2 107 | T cruzi growth-3 102 | 3T3 cytotox inactive | NIH3T3 tox 2 106
C[C@H]1CCCCO[C@@H](CN(C)Cc2ccc(C(F)(F)F)cc2)[C@@H](C)CN([C@@H](C)CO)C(=O)c2cc(NS(=O)(=O)c3ccc(Cl)cc3)ccc2O1	none
C[C@@H]1CN([C@@H](C)CO)C(=O)c2cccc(NC(=O)NC3CCCCC3)c2O[C@@H]1CN(C)Cc1ccc(Cl)c(Cl)c1	none
O=C(Nc1cc(F)ccc1F)N1CCCCN2[C@H](CO)[C@H](c3ccc(-c4cncnc4)cc3)[C@@H]2C1	T cruzi growth-1 115 (no result: IDH1 R132H inh) | T cruzi growth-2 inactive | T cruzi growth-3 inactive | 3T3 cytotox inactive | NIH3T3 tox 2 inactive
CO[C@@H](CN(C)S(=O)(=O)c1cccc(Cl)c1)[C@H](C)CN([C@@H](C)CO)S(=O)(=O)c1cccc(Cl)c1	T cruzi growth-1 109.7 | T cruzi growth-2 inactive | T cruzi growth-3 inactive | 3T3 cytotox 48.8 | NIH3T3 tox 2 71.7
O=C(Cc1ccccn1)N1CC2(C1)[C@@H](c1ccccc1)[C@@H](CO)N2C(=O)c1ccncc1	none (no result: T cruzi growth-1, IDH1 R132H inh)
O=S(=O)(c1ccccc1)N1CCCCN2[C@H](C1)[C@H](c1ccc(C#Cc3ccccc3)cc1)[C@@H]2CO	T cruzi growth-1 inconclusive (no result: IDH1 R132H inh) | T cruzi growth-2 101 | T cruzi growth-3 inactive | 3T3 cytotox inconclusive | NIH3T3 tox 2 105
CCCCCCC[C@@H](O)CC(=O)CCc1ccc(O)c(OC)c1	none (no result: KDM4C inh, T cruzi growth-1)
C[C@@H]1CN([C@H](C)CO)S(=O)(=O)c2ccc(C#CC3CC3)cc2O[C@H]1CN(C)Cc1ccccc1	T cruzi growth-1 127 | T cruzi growth-2 95 | T cruzi growth-3 inactive | 3T3 cytotox inconclusive | NIH3T3 tox 2 105
COc1ccc(NC(=O)N(C)C[C@@H]2Oc3ncc(-c4cc5ccccc5o4)cc3C(=O)N([C@H](C)CO)C[C@@H]2C)cc1	T cruzi growth-1 109 | T cruzi growth-2 106 | T cruzi growth-3 inactive | 3T3 cytotox inactive | NIH3T3 tox 2 34
COc1ccc(Cl)cc1NC(=O)Cc1coc2ccc3ccccc3c12	none (no result: KDM4C inh, T cruzi growth-1)
C[C@@H]1CN([C@H](C)CO)C(=O)CCCn2cc(nn2)CO[C@@H]1CN(C)C(=O)c1ccc(N2CCN(C)CC2)cc1	T cruzi growth-1 120 | T cruzi growth-2 inactive | T cruzi growth-3 inactive | 3T3 cytotox inactive | NIH3T3 tox 2 inactive
C[C@@H]1CN([C@H](C)CO)C(=O)c2cc(NC(=O)CCCCCC(=O)Nc3ccccc3N)ccc2O[C@H]1CN(C)C	none (no result: T cruzi growth-1)
